Reference: ChEMBL document CHEMBL5303300, “EUbOPEN Chemogenomics Library - Multiplex” (2023)
“And” between values parts separate entries of the source, which are not always exact repeats. Equal entries are not always repeated.

System: Fibroblast
Experiment: Multiplex assay against human fibroblast
Assay type: toxicity, cell-based
Settings: number of replicates 2
Method in brief: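 Live cells were stained at seeding with Hoechst33342, BioTracker Green Microtubule Cytoskeleton Dye, MitoTracker Red and Annexin V Alexa Fluor 680, then imaged on a CQ1 microscope at 37°C and 5% CO2 after compound addition. CellPathfinder machine-learning gating split cells into Hoechst high-intensity objects or normal cells. Normal cells were split into healthy, pyknosed or fragmented nuclei, and pyknosed cells into mitotic or apoptotic. Tubulin, mitochondrial-mass and membrane-permeability phenotypes are per cents of healthy-nucleus cells.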

[1] = 12 h, 1 µM, compound concentration 1 uM
[2] = 12 h, 10 µM, compound concentration 10 uM
[3] = 24 h, 1 µM, compound concentration 1 uM
[4] = 24 h, 10 µM, compound concentration 10 uM
[5] = 48 h, 1 µM, compound concentration 1 uM
[6] = 48 h, 10 µM, compound concentration 10 uM

Cc1cc(NC(=O)c2cccc(NC(=O)/C=C/CN(C)C)c2)ccc1Nc1nccc(-c2cccnc2)n1
Population Apoptotic (%) [1]: 39% and 33%
Population Fragmented Nuclei (%) [1]: 12% and 17%
Population Healthy Nuclei (%) [1]: 63% and 56%
Population Hoechst High Intensity Objects (%) [1]: 0%
Population Membrane Permeable-Phenotype (%) [1]: 9% and 11%
Population Mitochondria Different-Phenotype (%) [1]: 0% and 1%
Population Mitotic Cells (%) [1]: 60% and 66%
Population Normal (%) [1]: 100%
Population Pyknosed Nuclei (%) [1]: 24% and 25%
Population Tubulin-Different-Phenotype (%) [1]: 18% and 11%
Total Cell Count [1]: 190 and 197
Population Apoptotic (%) [2]: 48% and 33%
Population Fragmented Nuclei (%) [2]: 4% and 10%
Population Healthy Nuclei (%) [2]: 53% and 56%
Population Hoechst High Intensity Objects (%) [2]: 0%
Population Membrane Permeable-Phenotype (%) [2]: 7% and 14%
Population Mitochondria Different-Phenotype (%) [2]: 8% and 2%
Population Mitotic Cells (%) [2]: 51% and 66%
Population Normal (%) [2]: 100% and 99%
Population Pyknosed Nuclei (%) [2]: 41% and 33%
Population Tubulin-Different-Phenotype (%) [2]: 77% and 50%
Total Cell Count [2]: 130 and 219
Population Apoptotic (%) [3]: 47% and 40%
Population Fragmented Nuclei (%) [3]: 22% and 24%
Population Healthy Nuclei (%) [3]: 54% and 52%
Population Hoechst High Intensity Objects (%) [3]: 0%
Population Membrane Permeable-Phenotype (%) [3]: 5% and 3%
Population Mitochondria Different-Phenotype (%) [3]: 0% and 2%
Population Mitotic Cells (%) [3]: 52% and 59%
Population Normal (%) [3]: 100%
Population Pyknosed Nuclei (%) [3]: 23%
Population Tubulin-Different-Phenotype (%) [3]: 21% and 13%
Total Cell Count [3]: 230 and 222
Population Apoptotic (%) [4]: 53% and 39%
Population Fragmented Nuclei (%) [4]: 11%
Population Healthy Nuclei (%) [4]: 36% and 51%
Population Hoechst High Intensity Objects (%) [4]: 0%
Population Membrane Permeable-Phenotype (%) [4]: 6% and 7%
Population Mitochondria Different-Phenotype (%) [4]: 18% and 13%
Population Mitotic Cells (%) [4]: 46% and 60%
Population Normal (%) [4]: 99%
Population Pyknosed Nuclei (%) [4]: 51% and 36%
Population Tubulin-Different-Phenotype (%) [4]: 81% and 63%
Total Cell Count [4]: 118 and 221
Population Apoptotic (%) [5]: 68% and 75%
Population Fragmented Nuclei (%) [5]: 24% and 29%
Population Healthy Nuclei (%) [5]: 62% and 60%
Population Hoechst High Intensity Objects (%) [5]: 0%
Population Membrane Permeable-Phenotype (%) [5]: 6% and 4%
Population Mitochondria Different-Phenotype (%) [5]: 1% and 0%
Population Mitotic Cells (%) [5]: 31% and 25%
Population Normal (%) [5]: 100% and 99%
Population Pyknosed Nuclei (%) [5]: 13% and 10%
Population Tubulin-Different-Phenotype (%) [5]: 23% and 29%
Total Cell Count [5]: 237 and 239
Population Apoptotic (%) [6]: 82% and 60%
Population Fragmented Nuclei (%) [6]: 14%
Population Healthy Nuclei (%) [6]: 30% and 39%
Population Hoechst High Intensity Objects (%) [6]: 0%
Population Membrane Permeable-Phenotype (%) [6]: 19% and 12%
Population Mitochondria Different-Phenotype (%) [6]: 22% and 15%
Population Mitotic Cells (%) [6]: 17% and 39%
Population Normal (%) [6]: 100% and 99%
Population Pyknosed Nuclei (%) [6]: 54% and 45%
Population Tubulin-Different-Phenotype (%) [6]: 80% and 78%
Total Cell Count [6]: 117 and 218

COc1ncc(-c2cc(-c3ncc(CN4C[C@@H](C)O[C@@H](C)C4)o3)c3cn[nH]c3c2)cc1NS(C)(=O)=O
Population Apoptotic (%) [1]: 48%
Population Fragmented Nuclei (%) [1]: 7% and 8%
Population Healthy Nuclei (%) [1]: 77% and 70%
Population Hoechst High Intensity Objects (%) [1]: 0%
Population Membrane Permeable-Phenotype (%) [1]: 5% and 10%
Population Mitochondria Different-Phenotype (%) [1]: 0%
Population Mitotic Cells (%) [1]: 51%
Population Normal (%) [1]: 100%
Population Pyknosed Nuclei (%) [1]: 14% and 21%
Population Tubulin-Different-Phenotype (%) [1]: 13% and 11%
Total Cell Count [1]: 228 and 199
Population Apoptotic (%) [2]: 30% and 51%
Population Fragmented Nuclei (%) [2]: 4% and 11%
Population Healthy Nuclei (%) [2]: 59% and 66%
Population Hoechst High Intensity Objects (%) [2]: 0%
Population Membrane Permeable-Phenotype (%) [2]: 10% and 9%
Population Mitochondria Different-Phenotype (%) [2]: 3% and 5%
Population Mitotic Cells (%) [2]: 69% and 48%
Population Normal (%) [2]: 100%
Population Pyknosed Nuclei (%) [2]: 35% and 22%
Population Tubulin-Different-Phenotype (%) [2]: 40% and 37%
Total Cell Count [2]: 129 and 148
Population Apoptotic (%) [3]: 51% and 60%
Population Fragmented Nuclei (%) [3]: 6% and 9%
Population Healthy Nuclei (%) [3]: 79% and 67%
Population Hoechst High Intensity Objects (%) [3]: 0%
Population Membrane Permeable-Phenotype (%) [3]: 5% and 11%
Population Mitochondria Different-Phenotype (%) [3]: 0%
Population Mitotic Cells (%) [3]: 48% and 39%
Population Normal (%) [3]: 100% and 99%
Population Pyknosed Nuclei (%) [3]: 13% and 23%
Population Tubulin-Different-Phenotype (%) [3]: 9% and 13%
Total Cell Count [3]: 224 and 204
Population Apoptotic (%) [4]: 55% and 66%
Population Fragmented Nuclei (%) [4]: 6% and 11%
Population Healthy Nuclei (%) [4]: 62% and 71%
Population Hoechst High Intensity Objects (%) [4]: 0%
Population Membrane Permeable-Phenotype (%) [4]: 0% and 6%
Population Mitochondria Different-Phenotype (%) [4]: 3% and 4%
Population Mitotic Cells (%) [4]: 45% and 33%
Population Normal (%) [4]: 100%
Population Pyknosed Nuclei (%) [4]: 31% and 17%
Population Tubulin-Different-Phenotype (%) [4]: 30% and 25%
Total Cell Count [4]: 128 and 157
Population Apoptotic (%) [5]: 69% and 60%
Population Fragmented Nuclei (%) [5]: 12% and 10%
Population Healthy Nuclei (%) [5]: 77% and 74%
Population Hoechst High Intensity Objects (%) [5]: 0%
Population Membrane Permeable-Phenotype (%) [5]: 2% and 7%
Population Mitochondria Different-Phenotype (%) [5]: 0%
Population Mitotic Cells (%) [5]: 30% and 40%
Population Normal (%) [5]: 100% and 99%
Population Pyknosed Nuclei (%) [5]: 9% and 14%
Population Tubulin-Different-Phenotype (%) [5]: 4% and 11%
Total Cell Count [5]: 235 and 206
Population Apoptotic (%) [6]: 70% and 78%
Population Fragmented Nuclei (%) [6]: 5% and 13%
Population Healthy Nuclei (%) [6]: 64% and 67%
Population Hoechst High Intensity Objects (%) [6]: 0%
Population Membrane Permeable-Phenotype (%) [6]: 4% and 5%
Population Mitochondria Different-Phenotype (%) [6]: 4% and 1%
Population Mitotic Cells (%) [6]: 30% and 21%
Population Normal (%) [6]: 100% and 99%
Population Pyknosed Nuclei (%) [6]: 29% and 19%
Population Tubulin-Different-Phenotype (%) [6]: 39% and 28%
Total Cell Count [6]: 134 and 167

CNC(=O)c1c(F)cccc1Nc1nc(Nc2cc3c(cc2OC)CCN3C(=O)CN(C)C)nc2[nH]ccc12
Population Apoptotic (%) [1]: 26% and 33%
Population Fragmented Nuclei (%) [1]: 9% and 14%
Population Healthy Nuclei (%) [1]: 66% and 70%
Population Hoechst High Intensity Objects (%) [1]: 0%
Population Membrane Permeable-Phenotype (%) [1]: 6% and 2%
Population Mitochondria Different-Phenotype (%) [1]: 0% and 3%
Population Mitotic Cells (%) [1]: 73% and 66%
Population Normal (%) [1]: 100% and 99%
Population Pyknosed Nuclei (%) [1]: 24% and 14%
Population Tubulin-Different-Phenotype (%) [1]: 7% and 20%
Total Cell Count [1]: 166 and 190
Population Apoptotic (%) [2]: 61% and 48%
Population Fragmented Nuclei (%) [2]: 11% and 13%
Population Healthy Nuclei (%) [2]: 16% and 26%
Population Hoechst High Intensity Objects (%) [2]: 0%
Population Membrane Permeable-Phenotype (%) [2]: 34% and 21%
Population Mitochondria Different-Phenotype (%) [2]: 3%
Population Mitotic Cells (%) [2]: 38% and 51%
Population Normal (%) [2]: 100%
Population Pyknosed Nuclei (%) [2]: 72% and 59%
Population Tubulin-Different-Phenotype (%) [2]: 80% and 51%
Total Cell Count [2]: 162 and 196
Population Apoptotic (%) [3]: 27% and 47%
Population Fragmented Nuclei (%) [3]: 11% and 9%
Population Healthy Nuclei (%) [3]: 67% and 80%
Population Hoechst High Intensity Objects (%) [3]: 0%
Population Membrane Permeable-Phenotype (%) [3]: 2% and 1%
Population Mitochondria Different-Phenotype (%) [3]: 0% and 4%
Population Mitotic Cells (%) [3]: 72% and 52%
Population Normal (%) [3]: 100% and 99%
Population Pyknosed Nuclei (%) [3]: 20% and 10%
Total Cell Count [3]: 159 and 167
Population Apoptotic (%) [4]: 70% and 79%
Population Fragmented Nuclei (%) [4]: 16% and 11%
Population Healthy Nuclei (%) [4]: 18% and 17%
Population Hoechst High Intensity Objects (%) [4]: 1% and 0%
Population Membrane Permeable-Phenotype (%) [4]: 72% and 73%
Population Mitochondria Different-Phenotype (%) [4]: 6% and 7%
Population Mitotic Cells (%) [4]: 29% and 20%
Population Normal (%) [4]: 98% and 99%
Population Pyknosed Nuclei (%) [4]: 64% and 71%
Population Tubulin-Different-Phenotype (%) [4]: 75% and 65%
Total Cell Count [4]: 159 and 152
Population Apoptotic (%) [5]: 58% and 81%
Population Fragmented Nuclei (%) [5]: 13% and 15%
Population Healthy Nuclei (%) [5]: 73% and 76%
Population Hoechst High Intensity Objects (%) [5]: 0%
Population Membrane Permeable-Phenotype (%) [5]: 2% and 1%
Population Mitochondria Different-Phenotype (%) [5]: 0%
Population Mitotic Cells (%) [5]: 41% and 18%
Population Normal (%) [5]: 100%
Population Pyknosed Nuclei (%) [5]: 13% and 8%
Population Tubulin-Different-Phenotype (%) [5]: 3% and 5%
Total Cell Count [5]: 178 and 200
Population Apoptotic (%) [6]: 90% and 93%
Population Fragmented Nuclei (%) [6]: 37% and 31%
Population Healthy Nuclei (%) [6]: 20% and 24%
Population Hoechst High Intensity Objects (%) [6]: 0%
Population Membrane Permeable-Phenotype (%) [6]: 75% and 48%
Population Mitochondria Different-Phenotype (%) [6]: 3% and 0%
Population Mitotic Cells (%) [6]: 9% and 6%
Population Normal (%) [6]: 100% and 99%
Population Pyknosed Nuclei (%) [6]: 41% and 43%
Population Tubulin-Different-Phenotype (%) [6]: 62% and 57%
Total Cell Count [6]: 158 and 145
